# Screening results (PubChem)
# PLCb3 inh = blocks human PLC-beta3 enzyme activity. Q01970. Purified PLC-beta3, fluorogenic substrate, fluorescence. inhibition, % at 12.2 µM. 370,000 compounds, 0.18% hits;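 also: 0% = median of compound wells on plate and 100% = full blocker control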
# PLCg1 inh = blocks human PLC-gamma1 enzyme activity. P19174. purified PLC-gamma1, fluorogenic substrate, fluorescence. inhibition, % at 12.2 µM. 370,000 compounds, 0.84% hits. AID 720700; in the data active = inhibition above about 9.5%
# UCH37 DUB inh = inhibitors of human deubiquitinating enzyme UCH37. purified proteasome/UCH37, Ub-AMC cleavage fluorescence. 330,000 compounds, 0.33% hits. inhibition, % (no concentration beside the values). Q9Y5K5;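 active = mean inhibition over replicate wells above about 20%, limit read from the data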;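 also: 0% = compound-free wells with enzyme and 100% = wells lacking proteasome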
# Target sequence (Q9Y5K5 whole entry, looked up): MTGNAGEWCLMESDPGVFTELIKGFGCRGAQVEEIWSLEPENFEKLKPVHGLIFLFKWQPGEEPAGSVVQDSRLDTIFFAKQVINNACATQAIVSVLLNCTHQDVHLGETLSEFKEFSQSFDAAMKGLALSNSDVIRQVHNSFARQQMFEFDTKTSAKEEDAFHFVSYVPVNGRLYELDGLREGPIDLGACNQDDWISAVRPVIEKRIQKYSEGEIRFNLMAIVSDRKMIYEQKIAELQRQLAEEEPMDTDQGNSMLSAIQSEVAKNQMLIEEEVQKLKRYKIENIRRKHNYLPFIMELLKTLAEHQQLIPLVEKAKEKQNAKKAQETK
#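 Signal – fluorescence, ex 355 nm, em 460 nm · System – Proteasome-bound UCH37 · Input – 0.15 nM proteasome as dispensed · Timing – 30 min preincubation with enzyme, 25 min cleavage at room temperature · Read-out basis – percent inhibition of cleavage signal versus uninhibited and no-proteasome wells · Medium – Tris-HCl pH 7.4 with ATP-MgCl2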
# Rpn11 block = inhibitors of human proteasome Rpn11; inhibition, % at 20 µM; human 26S proteasome, Ub4-pepOG fluorescence polarization; 20S core pre-blocked with epoxomicin; O00487; AID 588493; 360,000 compounds, 0.59% hits;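 active = inhibition at 20 µM, scaled to each plate's controls, above about 33%, limit read from the data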
# Target sequence (O00487 whole entry, looked up): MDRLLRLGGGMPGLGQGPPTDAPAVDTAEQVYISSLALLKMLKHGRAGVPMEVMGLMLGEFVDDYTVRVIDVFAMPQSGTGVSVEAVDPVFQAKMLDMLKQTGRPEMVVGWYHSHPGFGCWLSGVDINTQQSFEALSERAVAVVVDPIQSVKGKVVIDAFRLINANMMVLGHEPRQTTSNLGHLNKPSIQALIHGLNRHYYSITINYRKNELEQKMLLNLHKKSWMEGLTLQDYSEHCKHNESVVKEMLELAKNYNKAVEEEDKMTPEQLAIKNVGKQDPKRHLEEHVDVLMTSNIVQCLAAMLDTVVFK
# PLCg1 ctr = inhibits human PLC-gamma1 in PLC-beta3 counter-screen | inhibition, % at 12.3 µM | purified PLC-gamma1, fluorogenic substrate, fluorescence | AID 743258 | 3,300 compounds, 3.1% hits | shares compounds with PLCg1 inh; in the data active = inhibition above about 9.5%
# PLCbeta3 conf = human PLC-beta3 inhibition, confirmation | shares compounds with PLCg1 inh | purified PLC-beta3, fluorogenic substrate fluorescence | inhibition, % at 12.3 µM | 3,300 compounds, 1% hits | AID 743261
# An asterisk follows results filed as active; i = inactive; x = no result given. An excerpt weighted towards active compounds, which were near 1.7% of everything screened. Rule as the data show it, unless noted: active = inhibition above about 11%; inactive = the rest.
SMILES,PLCb3 inh,PLCg1 inh,UCH37 DUB inh,Rpn11 block,PLCg1 ctr,PLCbeta3 conf
Cc1ccc(C(=O)Oc2coc(CSc3nnc(NC(=O)C4CC4)s3)cc2=O)cc1C,8,11*,7,-3,1,1
O=C(NN=C1CCS(=O)(=O)c2ccc(F)cc21)c1ccc([N+](=O)[O-])cc1,x,x,4,x,x,x
COc1cc(C(=O)NCc2ccc(C)cc2)ccc1OC(F)F,-3,9.7*,2,-5,1,-6
O=C(C[C@@H]1C/C=C\C[C@H](Cc2ccc(F)cc2)C(=O)OC[C@H]2CCCN2C1=O)NCCO,3,10*,0,2,-8,-2
O=C1/C(=C\c2cccs2)SC(=S)N1C1CCS(=O)(=O)C1 (stereo not drawn),0,9.8*,7,-3,-1,0
N=c1c(C(=O)NC2CCCC2)cc2c(=O)n3ccccc3nc2n1C1CCCC1,i,i,i,2,x,x
O=C(CN1CCCC1)NC12CC3CC(CC(C3)C1)C2,1,1,4,0,x,x
O[C@H](COc1ccccc1)CN1CCC(C(O)(c2ccccc2)c2ccccc2)CC1,12*,5,x,x,-4,-1
S=c1[nH]ncn1N=Cc1cccc(Oc2ccccc2)c1,x,x,5,x,x,x
CN1CCc2c(sc(N)c2C(=O)c2ccc(Cl)cc2)C1,-52,-37,3,x,x,x
Cc1noc(C)c1COc1ccccc1C(=O)NNC(=O)c1ccccc1,9,11*,2,-13,-1,1
O=c1ccnc2n1COCS2,0,12*,4,0,-5,-1
Oc1ccc(C=NNc2ccccc2)cc1,x,x,-1,x,x,x
Cc1cccc(C(=O)N2CCN(c3ccc([N+](=O)[O-])c(NCc4ccco4)c3)CC2)c1,-2,9.5*,4,0,-2,-1
O=C(CCC(=O)Nc1ccccc1Cl)NNC(=O)NC1CCCCC1,-9,0,2,6,x,x
CCNC(=O)COC(=O)C1CCN(S(=O)(=O)c2ccc3c(c2)OCCO3)CC1,-4,10*,4,1,-4,-1
CC(C)C=NNC(=O)CCCCC(=O)NN=CC(C)C,x,x,2,x,x,x
CC1CCN(Cc2c(C(=O)NN=Cc3cccc(Cl)c3)nnn2-c2nonc2N)CC1,x,x,4,x,x,x
Cc1ccc2c(c1)N(CCC(=O)NC1CC1)C(=O)C(C)O2 (stereo not drawn),12*,6,1,6,-3,-6
COc1cc(C=NNC(=O)c2ccncc2)ccc1OCC(=O)Nc1ccccc1,x,x,6,x,x,x
COC(=O)NNC(=O)C12CC3CC(CC(C3)C1)C2,5,14*,6,-10,-6,-3
CN(C)CCCN(C(=O)/C=C/c1cccs1)c1nc2ccc(F)cc2s1,-13,-7,-1,7,x,x
COc1ccc(NC(=O)c2cccc3c(Br)cccc23)cc1,-9,1,2,-8,x,x
CN(C)C=NS(=O)(=O)c1ccc(Cl)c(Cl)c1,x,x,0,x,x,x
CC(CC(=O)Nc1ccc2c(c1)OCCO2)=NNC(=O)C(=O)Nc1ccccc1C,x,x,4,x,x,x
SMILES,PLCb3 inh,PLCg1 inh,UCH37 DUB inh,Rpn11 block,PLCg1 ctr,PLCbeta3 conf
O=C(NN=Cc1ccccn1)c1cc(-c2ccc3ccccc3c2)n[nH]1,x,x,-1,x,x,x
Cc1cc(C)n(CC(=O)NN=Cc2cccc([N+](=O)[O-])c2)n1,x,x,1,x,x,x
CCOc1ccc(S(=O)(=O)N2CCC(C(=O)NCc3cccnc3)CC2)cc1,-3,12*,3,-9,-2,1
O=C(O)COc1ccc(C=NNc2nc(Nc3ccccc3)nc(N3CCCCC3)n2)cc1,x,x,4,x,x,x
S=C(NCCCNC(=S)Nc1ccccc1)Nc1ccccc1,4,13*,0,-10,-7,-5
O=C(O)C(Cc1ccccc1)n1cnnn1 (stereo not drawn),5,10*,1,1,-5,-2
O=C1CC(=C(c2ccccc2)c2ccccc2)C(=O)N1CCCCN1CCN(c2cccc(Cl)c2)CC1,11*,20*,1,2,-1,2
O=C(Cc1ccc(NC(=O)C2CCCN(C(=O)C3CCCC3)C2)cc1)Nc1ccc(C(=O)N2CCOCC2)cc1 (stereo not drawn),5,4,0,-3,x,x
CCOc1ccc(OCC(=O)N2CCOCC2)cc1,0,-3,4,-1,x,x
CCCCN(C)CCCNC(=O)C1(O)c2ccccc2NC(=O)N1c1ccc(Cl)cc1 (stereo not drawn),4,12*,1,0,-5,-7
Fc1ccc(C=NNC(=S)Nc2ccc(Cl)cc2)cc1F,x,x,6,x,x,x
COCCn1c(SCC(=O)OC(C)C)nnc1-c1ccccc1,8,12*,2,2,-3,0
Cc1ccc(-n2nnnc2SCC(=O)c2c(N)n(CC(C)C)c(=O)n(C)c2=O)cc1,3,11*,3,8,-5,1
Cc1ccc2cc(C=NNc3ccc(C(=O)O)cc3)c(Cl)nc2c1,x,x,3,x,x,x
Cc1ccc(CN(C(=O)Cc2cccs2)C(C(=O)NC2CCCC2)c2ccncc2)cc1 (stereo not drawn),-10,-6,1,-6,x,x
Cc1sc2ncn(CC(=O)NCCCN3CCC(C)CC3)c(=O)c2c1S(=O)(=O)N1CCC(C)CC1,-3,6,2,4,x,x
COc1ccc(N(CC(=O)NC2CCCC2)S(=O)(=O)c2c(C)[nH]c(=O)[nH]c2=O)cc1,1,3,1,0,x,x
O=C(CSc1n[nH]c(=O)n1-c1ccccc1)Nc1ccccc1,9,15*,2,-2,-10,-4
CCOc1ncccc1C(=O)NCCN1C(=O)S/C(=C/c2cccs2)C1=O,9,13*,6,2,-2,2
COc1ccc(C(C)=NNC(=O)c2ccc(NS(=O)(=O)c3cccs3)cc2)cc1,x,x,4,x,x,x
COc1ccc(NN=C(C=NO)C(=O)c2ccc(OC)cc2)cc1,x,x,6,x,x,x
C[C@H](CO)N1C[C@H](C)[C@@H](CN(C)S(C)(=O)=O)Oc2c(NC(=O)Nc3ccc(C(F)(F)F)cc3)cccc2C1=O,12*,8,4,-2,-4,2
CC(=O)N1CCOc2ccc(S(=O)(=O)Nc3ccc(C)cn3)cc21,-12,3,1,4,x,x
CCOc1ccc(C(=O)NN=Cc2cc([N+](=O)[O-])cs2)cc1,x,x,8,x,x,x
O=C(Cc1ccc(NC(=O)C2CCCN(C(=O)C3CCCCC3)C2)cc1)Nc1ccc(C(=O)N2CCOCC2)cc1 (stereo not drawn),9,10*,0,4,-5,0
Nc1nnc(COc2ccccc2)s1,1,11*,3,-7,-5,0
Cc1cc(C)cc(N(CC(=O)Nc2cc(C)ccc2C)S(=O)(=O)c2c(C)[nH]c(=O)[nH]c2=O)c1,-8,10*,2,9,-4,-5
